Test results from PMC7203693 (ACS Omega, 2020).

Legend:
AD model rats [1] = test: HE staining of hippocampus CA3 region of AD model rats; assay type: in vivo; conditions: AD rats, 5, 10, and 20 mg/kg
AD model rats [2] = test: Bielschowsky silver staining of hippocampus of AD model rats; assay type: in vivo; conditions: AD rats, 10, 20 mg/kg, versus AD model group
Outline: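 SD rats (8 weeks, 280 ± 10 g) got bilateral hippocampal Aβ25-35 (10 μg in 2 μL, pre-aggregated 4 days at 37 °C); sham rats got saline. Formalin-fixed paraffin coronal sections (40 μm) were stained by modified Bielschowsky silver (20% AgNO3, ammoniacal silver), and positive neurons were counted at 10 × 40.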

PC12 cells = test: Cytotoxicity in PC12 cells; assay type: cell-based; conditions: 10 μM, 24 h
Outline: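 PC12 cells were grown in DMEM with 10% FBS and penicillin/streptomycin (37 °C, 5% CO2), seeded at 10⁵/well and left 24 h. Test compound (DMSO stock diluted in medium) was given at 10 μM for 24 h, with edaravone as positive control. MTT was added for 2 h, formazan was dissolved in DMSO, and absorbance was read at 490 nm.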

AChE = AChE (Homo sapiens, UniProt P22303); test: biochemical
Sequence of AChE (P22303 32-614): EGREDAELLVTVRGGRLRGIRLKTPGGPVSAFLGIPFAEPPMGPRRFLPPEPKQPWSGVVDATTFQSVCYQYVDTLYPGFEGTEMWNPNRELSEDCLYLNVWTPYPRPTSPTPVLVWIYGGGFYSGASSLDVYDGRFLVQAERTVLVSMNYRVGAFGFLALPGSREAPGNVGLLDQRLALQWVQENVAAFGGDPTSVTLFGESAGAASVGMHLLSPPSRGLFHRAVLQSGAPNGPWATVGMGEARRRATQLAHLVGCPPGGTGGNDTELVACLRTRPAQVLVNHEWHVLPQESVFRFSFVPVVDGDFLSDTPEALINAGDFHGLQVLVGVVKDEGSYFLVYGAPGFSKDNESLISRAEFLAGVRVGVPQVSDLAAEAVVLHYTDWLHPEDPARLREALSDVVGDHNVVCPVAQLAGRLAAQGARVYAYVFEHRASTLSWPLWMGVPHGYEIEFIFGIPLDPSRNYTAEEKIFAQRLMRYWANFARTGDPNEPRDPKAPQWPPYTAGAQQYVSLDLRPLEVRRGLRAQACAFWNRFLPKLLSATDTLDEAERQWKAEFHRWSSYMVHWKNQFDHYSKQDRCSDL

Aβ1-42 = test: Immunohistochemistry for Aβ1-42 in hippocampus of AD model rats; assay type: in vivo; conditions: AD rats, 10, 20 mg/kg, compared with the model group (p < 0.05)
Outline: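 Hippocampal sections from five rats: endogenous peroxidase blocked, 5% normal goat serum in 0.3% Triton/PBS, rabbit anti-Aβ1-42 (1:300) overnight at 4 °C, biotinylated goat anti-rabbit (1:500) 1 h at room temperature, then DAB for 10 min.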

AD model rats [3] = test: Open-field test in Aβ25-35-induced AD model rats; assay type: in vivo; conditions: for total distance moved in open field: AD rats, Aβ model group 17.34 ± 3.88
Outline: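 After 1 h acclimation, each rat explored a dimly lit 100 × 100 × 50 cm box for 2 min, with 70% ethanol cleaning between trials. Video gave total distance and central-zone time. Mean ± SEM, t-test.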

AD model rats [4] = test: Morris water maze in Aβ25-35-induced AD model rats; assay type: in vivo; conditions: compared to the model rats (p < 0.05)
Outline: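 Pool 180 cm wide, water at 25 ± 1 °C, hidden platform 2 cm submerged. Training: four 2-min trials daily (30 min apart) for 5 days. Escape latency and swim path were video-tracked. Probe trial: platform removed, 2-min swim, crossings counted. Mean ± SEM, t-test.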

ICR mice = test: Acute oral toxicity test in mice; assay type: in vivo; conditions: for deaths: 10 animals; for deaths / death rate: 14 day
Outline: (§1)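 ICR mice (18–22 g, half male, half female), seven groups of 10. Single oral gavage of 1310, 1638, 2048, 2560, 3200 or 4000 mg/kg, suspended in 0.5% carboxymethyl cellulose; the control group received vehicle. General behaviour, toxicity signs and mortality were followed for 14 days. LD50 was estimated by log-probit regression of mortality.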

[5] = Acute oral toxicity test in mice; assay type: in vivo; conditions: both, ICR, mouse, in vivo, po
Outline: as §1

AD model rats [6] = test: Nissl staining of hippocampal CA1 region of AD model rats; assay type: in vivo; conditions: 10 and 20 mg/kg groups
Outline: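 Brains were paraformaldehyde-postfixed and cryoprotected in 30% sucrose. Frozen 25 μm hippocampal sections were stained with 2% cresyl violet for 5 min. Necrotic CA1 cells were counted by light microscopy (n = 5 rats/group, three sections per rat).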

[7] = mice, single oral dose 1310 mg/kg
[8] = mice, single oral dose 1638 mg/kg
[9] = mice, single oral dose 2048 mg/kg
[10] = mice, single oral dose 2560 mg/kg
[11] = mice, single oral dose 3200 mg/kg
[12] = mice, single oral dose 4000 mg/kg

For `COc1c(OC(=O)N(C)c2ccccc2)cc2oc3cc4c(c(O)c3c(=O)c2c1CC=C(C)C)C=CC(C)(C)O4` [AMG-1, 5-Hydroxy-8-methoxy-2,2-dimethyl-7-(3-methylbut-2-en-1-yl)-6-oxo-2,6-dihydropyrano[3,2-b]xanthen-9-yl methyl(phenyl)carbamate], the “pyramidal cell morphology and density, hippocampus CA3 (HE staining)” value (AD model rats [1]) was “better cell morphology and density than those in the model group”, the “number of senile plaques in hippocampus (silver staining)” value (AD model rats [2]) was “less” and the “inhibition ratio (cytotoxic effect, cell proliferation)” value (from here on “inhibition ratio”) (PC12 cells) was 7.2%. The IC50 (AChE) was 52.6 ± 11.3 µM, the “expression of Aβ1-42 in hippocampus (immunohistochemistry)” value (Aβ1-42) was “significantly reduced expression” and the “time spent in the central zone in open field” value (AD model rats [3]; AD rats, 5, 10, 20 mg/kg oral 30 days, compared to the Aβ model group) was “dose-dependent increase”. For the same compound, the “total distance moved in open field” value (AD model rats [3]; AMG-1 20 mg/kg oral once daily 30 days) was 28.55 ± 6.87 m, the “time in the target quadrant” value (AD model rats [4]; probe trial) was “significantly more time” and the “time to reach the place of the removed platform” value (AD model rats [4]; probe trial) was “significantly less time”. For the same compound, the “escape latency in Morris water maze” value (AD model rats [4]; retention phase) was “significant improvements”, the “total distance traveled in Morris water maze” value (AD model rats [4]; retention phase) was “significant improvements” and the “toxicity at the dose for administration” value (ICR mice; level of 20 mg/kg or less) was “no obvious toxicity”. The signs of toxicity (ICR mice; mice, acute oral toxicity experiment period) was “messy furs and loose gray stool around the anus”, the “time found dead after administration” value (ICR mice; mice, highest dosed group 4000 mg/kg oral) was 16 to 48 h and the deaths (ICR mice; [7]) was 0. For the same compound, the death rate (ICR mice; [7]) was 0%, the deaths (ICR mice; [8]) was 1 and the death rate (ICR mice; [8]) was 10%. For the same compound, the deaths (ICR mice; [9]) was 4, the death rate (ICR mice; [9]) was 40% and the deaths (ICR mice; [10]) was 6. The death rate (ICR mice; [10]) was 60%, the deaths (ICR mice; [11]) was 7 and the death rate (ICR mice; [11]) was 70%. The deaths (ICR mice; [12]) was 9, the death rate (ICR mice; [12]) was 90% and the LD50 at 14 day [5] was 2470 mg/kg. For the same compound, the “neuronal damage in hippocampal CA1 (Nissl staining)” value (AD model rats [6]) was “significantly attenuated”.
In the case of `CCN(C(=O)Oc1cc2oc3cc4c(c(O)c3c(=O)c2c(CC=C(C)C)c1OC)C=CC(C)(C)O4)c1ccccc1` [AMG-2, 5-Hydroxy-8-methoxy-2,2-dimethyl-7-(3-methylbut-2-en-1-yl)-6-oxo-2,6-dihydropyrano[3,2-b]xanthen-9-yl ethyl(phenyl)carbamate], the “inhibition ratio” value (PC12 cells) is reported as 6.7% and the IC50 (AChE) is reported as 35.1 ± 9.38 µM.
For `COc1c(OC(=O)N(C)c2ccccc2C)cc2oc3cc4c(c(O)c3c(=O)c2c1CC=C(C)C)C=CC(C)(C)O4` [AMG-3, 5-Hydroxy-8-methoxy-2,2-dimethyl-7-(3-methylbut-2-en-1-yl)-6-oxo-2,6-dihydropyrano[3,2-b]xanthen-9-yl methyl(o-tolyl)carbamate], the “inhibition ratio” value (PC12 cells) was 5.9% and the IC50 (AChE) was 32.9 ± 7.78 µM.
For `COc1cc2c(cc1OC)C(=O)C(CC1CCN(Cc3ccccc3)CC1)C2` (stereo not drawn) [donepezil, reference compound], the “total distance moved in open field” value (AD model rats [3]; donepezil 1 mg/kg oral once daily 30 days) was 31.37 ± 7.14 m.
In the case of `CC1=NN(c2ccccc2)C(=O)C1` [edaravone, reference compound], the “inhibition ratio” value (PC12 cells) is reported as 0%.
For `COc1c(O)cc2oc3cc(O)c(CC=C(C)C)c(O)c3c(=O)c2c1CC=C(C)C` [α-M, 1,3,6-trihydroxy-7-methoxy-2,8-bis(3-methylbut-2-en-1-yl)-9H-xanthen-9-one, reference compound], the “inhibition ratio” value (PC12 cells) was 73.1% and the IC50 (AChE) was 34.3 ± 6.06 µM.
